# CYP2C19 act = activators of human cytochrome P450 2C19; 96,000 tested, under 10 active; recombinant CYP2C19, luciferin-H EGE luminescence; active compounds read high; 0 = fully inhibited enzyme, 1 = untreated enzyme; activation factor at 5 µM; P33261;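 active means activation factor of at least 2 at 5 µM in the primary screen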
# Target sequence (P33261 whole entry, looked up): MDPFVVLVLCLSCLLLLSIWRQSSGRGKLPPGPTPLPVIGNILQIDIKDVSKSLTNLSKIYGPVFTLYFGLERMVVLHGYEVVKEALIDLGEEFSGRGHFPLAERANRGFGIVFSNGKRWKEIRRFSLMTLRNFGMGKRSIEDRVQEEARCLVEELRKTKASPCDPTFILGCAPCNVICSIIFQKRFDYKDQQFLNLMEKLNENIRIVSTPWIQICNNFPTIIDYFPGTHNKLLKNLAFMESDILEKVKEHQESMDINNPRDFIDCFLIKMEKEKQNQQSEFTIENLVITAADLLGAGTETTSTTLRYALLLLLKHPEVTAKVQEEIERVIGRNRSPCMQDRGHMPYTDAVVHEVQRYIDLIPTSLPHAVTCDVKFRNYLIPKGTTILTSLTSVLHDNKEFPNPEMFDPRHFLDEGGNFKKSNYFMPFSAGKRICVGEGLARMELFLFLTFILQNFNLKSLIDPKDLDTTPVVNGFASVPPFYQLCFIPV
# CYP2C9 inhib = inhibitors of human CYP2C9; 96,000 tested, 20% active; inhibition, % at 5 µM; AID 777; CYP2C9 Supersomes, luciferin-H conversion, luminescence;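 active means blocking of liver enzyme CYP2C9 beyond about 50% at 5 µM, limit read from the data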
# Cav32 inh = human Cav3.2 channel inhibition, primary screen; Cav3.2-expressing cells, Fluo-4 calcium fluorescence FDSS; active compounds read low; B-score at 10 µM; 100,000 tested, 4% active;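 active means single-dose well whose peak fluorescence ratio is a statistical outlier from its plate by either plate-standardised score or position-corrected B-score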
# CYP2C19 inhib = human CYP2C19 inhibition; P33261; inhibition, % at 5 µM; CYP2C19 Supersomes, luciferin-H EGE luminescence, 30 min; 96,000 tested, 21% active; AID 778;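 active means CYP2C19 inhibition above a set limit at 5 µM in the primary screen, cut at about 50% in these data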
# Rev-RRE block = disrupts HIV-1 Rev binding to RRE RNA | Rev peptide-RRE RNA binding, FRET | P05866 | AID 704 | inhibition, % at 8 µM | 97,000 tested, 0.79% active;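 active means inhibition above the screen-wide mean plus 3 SD, cut at about 35% in these data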
# Target sequence (P05866 whole entry, looked up): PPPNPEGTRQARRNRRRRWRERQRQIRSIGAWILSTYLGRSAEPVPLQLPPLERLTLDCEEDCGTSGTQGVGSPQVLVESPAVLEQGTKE
#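 assay system = Cy5-tagged RRE RNA duplex with fluorescein-tagged Rev peptide | incubation = 5 + 15 min at 25 °C | also added = labelled Rev peptide | measure = % inhibition of FRET ratio versus controls | benchmarks = DMSO wells as 0% and neomycin B wells as 100% inhibition | measured by = FRET fluorescence readout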
# CYP2C9 activ = increases human cytochrome P450 2C9 activity | recombinant CYP2C9, luciferin-H conversion, luminescence; active compounds read high; factor 1 = untreated enzyme, 0 = blocked | activation factor at 5 µM | 96,000 tested, 1.4% active;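 active means activation factor of 2 or more for CYP2C9 at a 5 µM dose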
# Numbers stand for hits; 0 = inactive; - = not tested or not shown; [ ] = remark or other dose. A selection: hits, their analogues and other compounds. The true share with any hit is near 27%.
SMILES,CYP2C19 act,CYP2C9 inhib,Cav32 inh,CYP2C19 inhib,Rev-RRE block,CYP2C9 activ
COC(=O)COc1ccc(S(=O)(=O)Nc2ccc(C(N)=O)cc2)cc1C,0,55,0,0,0,0
COCc1nnc(NC(=O)CCCCCN2C(=O)c3ccccc3C2=O)s1,0,63,0,0,0,0
CC(=O)COc1ncn(-c2ccccc2)n1,0,0,-4.37,0,0,0
CCCC(=NCC(=O)O)C1=C(O)C(C(=O)OC)C(C)(C)CC1=O (stereo unspecified),0,0,0,0,0,0
COC(=O)c1ccc(C(=O)Nc2ccc3nc(-c4cccnc4)[nH]c3c2)cc1,0,67,0,0,0,0
COC(=O)c1ccc(Cn2nc(C)cc2C)cc1,0,0,0,93,0,0
N#Cc1c(-n2cccc2/C=N/O)sc2c1CCCC2,0,0,-,0,0,2.8
COc1ccc(OC)c(NC(=O)CS(=O)(=O)c2ccccc2)c1,0,0,0,69,0,4.3
COC(=O)c1oc2ccc(Br)cc2c1NC(=O)c1ccccc1,0,0,0,0,0,0
CC(C)NC(=O)CCS(=O)(=O)c1cccc2nonc12,0,0,0,0,0,0
O=S(=O)(/N=C(/Nc1ccccc1F)c1ccccc1)c1ccccc1,0,0,0,63,0,0
O=C(COc1ccccc1)NC(NC(=S)Nc1ccccc1C(=O)O)C(Cl)(Cl)Cl (stereo unspecified),0,82,0,0,0,0
Cc1cccc(N2CCN(C(=O)CSCc3c(C)noc3C)CC2)c1C,0,0,-,0,0,0
CC1CC(C)(C)N2C(=O)C3(Nc4ccccc4S3)c3cccc1c32 (stereo unspecified),0,0,-4.7,52.3,0,0
O=C(OC(C(=O)O)C(OC(=O)c1ccccc1)C(=O)NCc1ccccc1)c1ccccc1 (stereo unspecified),0,0,0,0,0,0
CCOC(=O)C1=C(C)NC(=S)N(C(C)=O)C1c1ccccc1 (stereo unspecified),-,-,0,-,0,-
Cn1c(SCC(=O)OCc2ccccc2)nnc1-c1ccco1,0,0,0,0,0,0
Cc1ccc(N2C(=O)c3ccc(C(=O)N4CCN(c5cccc(C)c5C)CC4)cc3C2=O)cc1,-,-,0,-,0,-
CN=C1S/C(=C\c2ccc(N3CCOCC3)c(F)c2)C(=O)N1C,0,0,0,0,0,0
CCCCOc1ccc(CNC(=O)NS(=O)(=O)c2ccc(OCC)cc2)cc1,0,86.4,-7.45,0,0,0
O=C(NCc1ccco1)c1cnn2c1NC(c1ccc(Br)cc1)CC2C(F)(F)F (stereo unspecified),0,87.0,0,66.4,0,0
Cc1cc(/C=C(\C#N)C(=O)NCc2cccs2)c(C)n1-c1ccc([N+](=O)[O-])cc1,-,-,0,-,0,-
COCCNS(=O)(=O)c1ccc(SC)cc1,0,0,0,0,0,0
CCCNC(=O)Cn1cnc2sc(C(=O)Nc3cc(OC)c(OC)c(OC)c3)c(C)c2c1=O,0,0,0,0,0,0
O=C(COC(=O)CC1CC2CCC1C2)NC(=O)NCc1ccco1 (stereo unspecified),0,70,0,63,0,0
SMILES,CYP2C19 act,CYP2C9 inhib,Cav32 inh,CYP2C19 inhib,Rev-RRE block,CYP2C9 activ
Cc1ccc(NC(=S)NNC(=O)c2ccccc2OC(F)F)cc1,0,55.9,-,0,0,0
COc1ccc(C#Cc2c(-c3ccsc3)oc3ccc(-c4cc(OC)c(OC)c(OC)c4)cc23)cc1,-,-,0,-,-,-
Cc1ccccc1NC(=O)CC1S/C(=N/c2nccs2)N(C)C1=O (stereo unspecified),0,97.8,0,90.0,0,0
O=C(NCc1cccs1)c1cc(S(=O)(=O)N2CCCCC2)ccc1Cl,-,-,0,-,0,-
CC(=O)Nc1ccc(OCC=C(Cl)Cl)cc1,0,0,0,0,0,0
NC(=O)CC(NC(=O)c1ccccc1)c1ccc(NCc2ccccc2)c([N+](=O)[O-])c1 (stereo unspecified),-,-,0,-,-,-
Cc1ccc(C)c(NC(=O)CSc2nnc(-c3ccccc3)n2N)c1,0,0,0,63,0,0
CC(CSc1nc2ccccc2s1)Cn1c(N2CCCC2)nc2c1c(=O)[nH]c(=O)n2C (stereo unspecified),0,0,0,0,0,0
Cn1c(Cl)c(C(=O)Nc2ccccc2)c2ccccc21,0,0,0,0,0,0
O=C(CCn1cccc1)Nc1ccc(F)cc1,0,0,0,61.5,0,0
O=C(CSc1nc2ccccc2s1)c1cc2ccccc2o1,0,0,0,0,0,0
O=C(Nc1nc(-c2cccs2)cs1)c1cccc(S(=O)(=O)N2CCCCCC2)c1,0,93.7,0,71.6,0,0
COc1ccccc1S(=O)(=O)Cc1ccc(C(=O)N2CCCC2)o1,0,0,0,0,0,0
Cc1nc(-n2[nH]c3c(c2=O)CCCC3)[nH]c(=O)c1Cc1ccccc1,0,0,0,0,86[fluorescence artefact?],0
c1ccc2c(c1)OCC(c1csc3ncnc(N4CCOCC4)c13)O2 (stereo unspecified),0,50.3,0,78.1,0,0
COc1ccc(CN(C(=O)c2ccco2)c2ccccc2)cc1,-,-,0,-,0,-
CCn1c(CSc2nc3ccccc3s2)nnc1SCC(=O)NCC(=O)OC,0,0,0,0,0,0
Cc1c(NS(=O)(=O)c2ccc(Br)s2)c(=O)n(-c2ccccc2)n1C,0,54.2,-,0,0,0
COc1ccc(Cl)cc1NC(=O)CN1CCC(n2nnc3cc(C)ccc32)CC1,0,0,0,93.7,0,0
Cc1ccc(Cl)cc1N1CCN(C(=O)CSc2nnc3n2C(C)(C)Cc2ccccc2-3)CC1,-,-,-5.5,-,0,-
COc1cccc(CNC(=O)Cn2cc3c(n2)CCCCC3)c1,0,0,0,92,-,2.4
C=C1CCN([C@H](C(=O)NCc2ccc(Cl)cc2)C(C)C)S(=O)(=O)c2ccccc21,-,-,0,-,-,-
CCCCCc1c(C)nc(N2CCOCC2)[nH]c1=O,0,0,0,0,0,0
O=C(c1cccc(F)c1)N1CCN(C2CCCCC2)CC1,0,0,0,0,0,0
CN(c1cccc(NC(=O)COc2ccc(Cl)cc2Cl)c1)S(C)(=O)=O,-,-,0,-,0,-
SMILES,CYP2C19 act,CYP2C9 inhib,Cav32 inh,CYP2C19 inhib,Rev-RRE block,CYP2C9 activ
Cc1cc2c3c(c1)C1(SCC(=O)N1c1ccc(F)cc1)C(=O)N3C(C)(C)CC2C (stereo unspecified),0,0,-3.4,0,0,0
O=C(O)c1cnn2c1NC(c1ccc(F)cc1)CC2C(F)(F)F (stereo unspecified),0,0,0,0,0,0
COc1cccc(N2[C@@H](CC(=O)O)c3ccc(/C=C/C(=O)O)cc3S2(=O)=O)c1,-,-,0,-,-,-
OCCOc1nnnn1-c1ccccc1,0,0,0,0,0,0
CCN1CC2=C(OC(N)=C(C#N)C2c2cccs2)/C(=C/c2cccs2)C1 (stereo unspecified),0,0,0,0,42.1,0
O=P(CCC(F)(F)F)(CCC(F)(F)F)CCC(F)(F)F,0,0,0,0,0,0
CC(C)NC(=O)NC(=O)COc1cccc2c1OC(C)(C)C2,0,0,0,92.6,0,0
Cc1c(O)ccc(C(=O)CN2C(=O)c3ccccc3C2=O)c1O,0,0,0,81.4,0,0
COCC(=O)Nc1ccc(C(C)C)cc1,0,0,0,0,0,0

# Screening results (PubChem BioAssay)
